Screening results (PubChem)
In the library only some 3.4% were active in any assay of this set; here they are far more common.
Cdc25B block – inhibitors of human Cdc25B phosphatase; P30305; recombinant Cdc25B, OMFP fluorescence Ex485/Em525; inhibition, %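 (compounds tested at 10 µM final in the well)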; 65,000 compounds, 0.1% hits; AID 368; in the data active = inhibition above about 50%
RORA act – activates the human nuclear receptor RORA. P35398. CHO-K1 Gal4-RORA LBD luciferase reporter, luminescence; percent increase over mock-subtracted basal signal. activation, % at 10 µM. 65,000 compounds, 1.5% hits. AID 560;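 active = activation above the mean of all tested compounds plus 3 SD, cut at about 49% in these data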;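 note: 0% = DMSO-treated RORA cells and 100% = added signal equal to DMSO minus mock-transfected cells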
JNK3 inh – blocks human JNK3 kinase activity; purified JNK3 kinase activity, HTS; 60,000 compounds, 0.61% hits; inhibition, % at 8 µM; P53779; in the data active = inhibition above about 17%;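 note: 0% = DMSO and 100% = reference inhibitor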
SF-1 act – SF-1 (human) activation; Q13285; CHO-K1 Gal4-SF-1 LBD luciferase reporter; % increase over DMSO SF-1-specific signal; activation, % at 10 µM; 65,000 compounds, 1.9% hits;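 active = activation above the mean activation of all tested compounds plus 3 SD, cut at about 50% in these data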
Target sequence (Q13285 whole entry, looked up, the tested form may be a part): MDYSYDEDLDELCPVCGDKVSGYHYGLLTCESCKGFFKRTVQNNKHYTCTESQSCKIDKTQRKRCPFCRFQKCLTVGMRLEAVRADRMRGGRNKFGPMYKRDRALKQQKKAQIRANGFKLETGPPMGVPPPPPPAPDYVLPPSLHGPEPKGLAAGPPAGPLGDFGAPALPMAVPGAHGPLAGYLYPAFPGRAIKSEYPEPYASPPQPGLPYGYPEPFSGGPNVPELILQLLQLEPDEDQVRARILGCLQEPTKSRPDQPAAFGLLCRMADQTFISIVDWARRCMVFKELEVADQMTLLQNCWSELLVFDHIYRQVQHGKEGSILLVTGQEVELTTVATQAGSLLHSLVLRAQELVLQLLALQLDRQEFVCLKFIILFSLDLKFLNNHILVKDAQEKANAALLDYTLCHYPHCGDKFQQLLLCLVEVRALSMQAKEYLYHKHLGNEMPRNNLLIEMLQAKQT
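Test system: CHO-K1 cells co-transfected with Gal4 DBD–human SF-1 LBD, 5xGal4 luciferase reporter. Quantity: 4,000 cells per well. Compound: 10 µM only. Incubation: compound added 1 h post-seeding, 20 h exposure at 37 °C, 5% CO2. Detection: SteadyLite luciferase luminescence. Replication: one test per compound.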
Hsp90 inh – displaces geldanamycin probe from tumor Hsp90; AID 429; NCI-N417 lysate Hsp90, Cy3B-geldanamycin FP displacement; 64,000 compounds, 0.35% hits; inhibition, % at 30 µM;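 active = inhibition above 50%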;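 note: 0% = tracer plus lysate wells and 100% = tracer alone without lysate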
DUSP1 inh – inhibitors of human MKP-1 phosphatase; recombinant MKP-1, OMFP hydrolysis fluorescence; inhibition, %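 (compounds tested at a single concentration somewhere between 10 and 100 µM)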; 65,000 compounds, 0.15% hits;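 active = inhibition above about 50%, limit read from the data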;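 note: 0% = DMSO max control wells and 100% = wells with enzyme stopped by NaOH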
An asterisk follows results filed as active; x = no result given.

SMILES | Cdc25B block | RORA act | JNK3 inh | SF-1 act | Hsp90 inh | DUSP1 inh
Nc1nc(SCc2ccccc2)ns1 | -3 | 24 | 8 | 55* | -1 | -13
COC1(OC)N=C(N)C2(C#N)C(c3ccc4c(c3)OCO4)C12C#N (configuration not stated) | -6 | -9 | 20* | 4 | -8 | 20
c1cnc2c(OCc3nc4ccccc4[nH]3)cccc2c1 | 4 | 82* | -10 | 65* | -7 | -7
O=C(Nc1ccc2oc(-c3ccccc3Cl)nc2c1)c1ncn[nH]1 | -1 | 62* | 1 | 76* | -3 | 17
Cc1cc(C(=O)CSc2nnc(-c3ccc(OC(F)F)cc3)o2)c(C)n1Cc1cccs1 | 1 | -20 | 13 | 4 | -3 | 26
CC(=O)O[C@]1(C(C)=O)CC[C@H]2[C@@H]3C=C(Cl)C4=CC(=O)[C@@H]5C[C@@H]5[C@]4(C)[C@H]3CC[C@@]21C | x | x | x | x | 2 | x
O=C(c1ccccc1)C1C(=O)c2ccccc2C1=O | 0 | -2 | 3 | 12 | 1 | 1
COC1(OC)N=C(N)C2(C#N)C(c3ccc(C)cc3)C12C#N (configuration not stated) | -2 | -3 | 3 | 5 | -1 | -7
COc1ccc(-c2noc(N(C)CC(=O)Nc3cccc(C(F)(F)F)c3)n2)cc1 | -27 | 52* | -1 | 44 | -2 | -5
CCOC(=O)c1ccc(NC(=O)NC(C)C2CCCO2)cc1 (configuration not stated) | -6 | 18 | -1 | 8 | -4 | 9
O=C(NCc1cccs1)c1cc(-c2cccs2)on1 | -7 | 83* | 3 | 53* | -2 | 8
CCCNc1ncnc2c1cnn2-c1ccc(OC)cc1 | -1 | -4 | 6 | 46 | -2 | 14
O=C(O)CCCC(=O)NCCCc1ccccc1 | -13 | 4 | 3 | 6 | -3 | 4
Cc1cc(N)c2ccccc2[n+]1CCCCCCCCCCCCCC[n+]1c(C)cc(N)c2ccccc21 | x | x | x | x | -3 | x
N#Cc1c(/N=C/N2CCOCC2)sc2c1CCCCC2 | -8 | 91* | 0 | 83* | -3 | 8
CCOc1ccc(C2c3c(oc4ccccc4c3=O)C(=O)N2c2ccc(C)cn2)cc1OC (configuration not stated) | 0 | 39 | 1 | -21 | -2 | 6
CC(C)(C)c1ccc(C(=O)C=[N+]=[N-])cc1 | -2 | -18 | -4 | 6 | -2 | -23
CCOC(=O)c1[nH]c(C)c(C(=O)Nc2ccc(Cl)cc2)c1C | 2 | 6 | 9 | 24 | -5 | 5
CNC(=O)CN(c1cccc(Br)c1)S(C)(=O)=O | -12 | 4 | 0 | -17 | 0 | 3
O=C(c1ccc(-c2nnc(-c3ccccc3)o2)cc1)N1CCCCCC1 | -1 | 60* | -2 | 1 | 2 | -9
O=C1NC(=O)C(c2ccccc2[N+](=O)[O-])=C1Nc1ccc(O)c(Cl)c1 | x | x | x | x | 16 | x
CCOC(=O)c1cnc(Nc2nc3ccccc3o2)nc1CSc1ncccn1 | -1 | -10 | -5 | 4 | 3 | 3
Cc1ccc2nc(-c3cccc(S(=O)(=O)N(C)C)c3)cn2c1 | 4 | 56* | -3 | 52* | 1 | -13
Cc1ccc(C2=Nc3ccccc3NC(C)(c3ccc(C)o3)C2)o1 (configuration not stated) | -11 | 53* | 2 | 106* | 0 | -2
CCn1cnc2cc(NCc3ccc(C)cc3)ccc21 | -6 | 44 | -2 | 50* | -4 | 5
SMILES | Cdc25B block | RORA act | JNK3 inh | SF-1 act | Hsp90 inh | DUSP1 inh
O=C(CSc1nnc(NC(=O)c2ccco2)s1)NC1CCCC1 | -7 | -16 | -1 | -6 | -8 | -5
O=C(Nc1scc(-c2ccc(F)cc2)c1C(=O)O)c1ccco1 | 0 | 30 | -4 | 28 | -2 | 5
Cc1oc2cc(O)cc(O)c2c(=O)c1-c1ccc2c(c1)OCCCO2 | 8 | 58* | -7 | 50* | -3 | -4
c1ccc(-n2ncc3c(NCc4cccnc4)ncnc32)cc1 | -17 | 52* | -5 | 41 | 0 | 4
CCOC(=O)NC1(Nc2ccc(Cl)cn2)Oc2ccccc2O1 | -15 | -13 | -1 | -2 | 50* | -4
Cc1nn(-c2ccccc2)c2sc(C(=O)O)cc12 | 102* | -7 | x | -8 | -4 | 16
COc1ccc(CNC(=O)c2noc3c2CCCCC3)cc1 | -5 | 40 | 4 | 25 | -2 | -2
CCOC(=O)CC(N)c1ccc(OC)cc1 (configuration not stated) | -12 | 0 | x | -1 | -1 | 17
Cn1c(=O)cc(SCC(=O)N2CCN(Cc3ccc4c(c3)OCO4)CC2)c2ccccc21 | -9 | 0 | -8 | 7 | 1 | 40
COc1ccc(Cn2c(C3CC3)nc3ccc(NC(C)=O)cc3c2=O)cc1 | 6 | 77* | 8 | 58* | -5 | 13
CCCc1nc(Nc2nc3ccccc3o2)nc(C)c1C(=O)OCC | -6 | 49* | 2 | 81* | 1 | 3
CC(=O)Nc1ccc2oc(-c3cc(F)c(F)cc3Cl)nc2c1 | 2 | 52* | -11 | 53* | 1 | 10
NC(=O)c1c(NC(=O)C2CCCO2)sc2c1CCC2 (configuration not stated) | -3 | 9 | 31* | 11 | -20 | 3
CCOC(=O)c1c(N)n[nH]c1-c1ccc(OC)cc1 | -2 | -2 | 18* | 1 | -2 | 1
COc1ccc(C(=O)NC(C)c2nc3ccccc3[nH]2)cc1OC (configuration not stated) | x | -12 | x | -18 | x | x
CN(CC(=O)N1CCc2ccccc21)S(=O)(=O)c1cccs1 | 9 | 52* | x | 55* | -2 | -19
CC(=O)n1c2ccccc2c2c(C#N)c(N3CCCCC3)sc21 | -7 | -1 | 13 | 51* | 1 | -8
CC1CCCN(c2ccc(C(=O)NCC3CCCO3)cn2)C1 (configuration not stated) | 4 | 28 | -4 | 58* | 1 | 3
c1coc(-c2nn3c(-c4ccco4)nnc3s2)c1 | 2 | -1 | -9 | 1 | -6 | -9
N#CC(Cc1ccc(O)c(O)c1)C(=O)N1CCc2ccccc21 (configuration not stated) | x | x | x | x | 81* | x
O=[N+]([O-])c1ccc(-c2nc(-c3ccc(F)cc3)c(-c3ccncc3)[nH]2)cc1 | x | x | x | x | 3 | x
Cc1occc1-c1nnc(SCC(=O)c2ccc(F)cc2)o1 | -4 | 32 | 2 | 3 | 1 | -18
Cc1c(C(=O)Nc2ccncc2)sc2nc(-c3ccccc3)cn12 | -5 | -20 | 2 | -15 | -2 | 16
O=C(COC(=O)C1CCN(S(=O)(=O)c2cccs2)CC1)c1cc2ccccc2o1 | -2 | -5 | 4 | -1 | -15 | 21
O=C(Nc1ccc(N2CCN(Cc3ccccc3)CC2)cc1)c1ncn[nH]1 | -8 | 4 | -11 | 7 | 7 | -3
O=C(Nc1ccc(-c2noc(CCc3ccccc3)n2)cc1)c1cccnc1 | -2 | 41 | 3 | 44 | 16 | 41
Cc1nn(C(C)C(=O)N2CCCCC2)c(=O)c2c1sc1ccccc12 (configuration not stated) | -8 | -9 | -6 | -9 | 0 | 67*
